The record followed here is ChEMBL document CHEMBL2311488 (Bioorg Med Chem Lett, 2013).

Values after ≈ are worked out from the molar mass of the structure shown.

A short description of data set [1]: Drug uptake in mouse CSF at 0.5 mg/kg, iv at 30 mins. In kind it is ADME, organism-based, Cerebrospinal fluid. Also noted: dose 0.5 mg/kg, route intravenous. As to conditions: read-out: Drug uptake. The method in brief:
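CSF drug concentration was measured 30 min after a 0.5 mg/kg intravenous dose.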

In data set [2] the target is T1, Neuropeptide Y receptor type 5 (Mus musculus, UniProt O70342).
T1 sequence (O70342 whole entry): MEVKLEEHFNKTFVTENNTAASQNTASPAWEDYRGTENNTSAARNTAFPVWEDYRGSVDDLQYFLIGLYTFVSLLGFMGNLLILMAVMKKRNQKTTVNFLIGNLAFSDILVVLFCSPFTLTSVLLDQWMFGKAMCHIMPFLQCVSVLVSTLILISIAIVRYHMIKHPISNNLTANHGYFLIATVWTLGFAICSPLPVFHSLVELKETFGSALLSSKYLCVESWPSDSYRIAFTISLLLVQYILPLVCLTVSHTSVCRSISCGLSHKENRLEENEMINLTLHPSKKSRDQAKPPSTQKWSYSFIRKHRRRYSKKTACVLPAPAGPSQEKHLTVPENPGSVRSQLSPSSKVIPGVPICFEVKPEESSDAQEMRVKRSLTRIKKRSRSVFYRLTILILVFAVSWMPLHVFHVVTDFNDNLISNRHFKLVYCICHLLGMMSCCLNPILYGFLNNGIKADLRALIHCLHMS
Briefly: Displacement of [125I]PYY from mouse NPY-Y5 receptor.

Data set [3] in a line: in vitro. To be noted: human, liver microsomes.
Data set [4] is filed under the species Rattus norvegicus. Briefly: in vitro. To be noted: liver microsomes. (In general: Liver microsomes are vesicles of endoplasmic reticulum, rich in cytochrome P450 enzymes.)
Data set [5] can be described thus: physchem. To be noted: pH 6.8.
Data set [6] has as its system Mus musculus. As to the kind of experiment: Toxicity in mouse assessed as appearance of abnormal behavior at 6.25 to 25 mg/kg, po bid measured for 21 days. In kind it is organism-based. Also on record: dose 6.25-25 mg/kg, route oral. To be noted: in vivo, 504 h. A digest of the protocol: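 Diet-induced obese mice were given compound orally for 21 days and watched for abnormal behavior during dosing.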

The subject of data set [7] is Mus musculus. As to the kind of experiment: Antiobesity activity against DIO mouse assessed as reduction of body weight administered as po bid measured for 21 days. The class given is functional, organism-based. A digest of the protocol:
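Diet-induced obese mice were dosed orally for 21 days, with body weight gain compared against a control group (n = 7).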

Data set [8] relates to Mus musculus. Briefly: Antiobesity activity in DIO mouse assessed as reduction of [cPP1to7, NPY19 to 23, Ala31, Aib32, Gln42]-induced food intake at 12.5 mg/kg, po administered 1 hr prior to [cPP1to7, NPY19 to 23, Ala31, Aib32, Gln42] induction measured after 2 hrs relative to vehicle-treated control. In kind it is functional. Also on record: scale not given: the % may be the effect or the level left. The method in brief:
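Mice received oral compound at 12.5 mg/kg 1 h before treatment with a Y5-selective agonist peptide. Food intake was then compared with the increase the agonist induces.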

Turning to `CCS(=O)(=O)c1ccc2nc(OCC(F)(F)c3ccccc3)[nH]c2c1`, the concentration at 0.5 h in data set [1] turned out to be 1.7 ng/mL. The 50% inhibitory concentration (IC50) – broadly, the concentration needed to halve the response being measured – in data set [2] came to 4.39 nM. In addition, the share remaining (in general, the share of the starting amount still present when the sample was taken) at 0.5 h in data set [3] worked out at 97.9%; in data set [4], 83.8%. In data set [5], the solubility (kinetic) (in general, solubility judged after dilution from a stock solution rather than from solid) was over 50 µM.

Turning to `CCS(=O)(=O)c1ccc2[nH]c(C(=O)c3ccc(-c4ccccc4)cc3)nc2c1`, the 50% inhibitory concentration (IC50) in data set [2] was found to be 2.61 nM. The amount remaining at 0.5 h in data set [3] and in data set [4] was over 99.9% each time. Also, in data set [5], the solubility (kinetic) is 0.3 µM (≈ 0.117 µg/mL).

Regarding `CCS(=O)(=O)c1ccc2[nH]c(Oc3ccccc3C(F)(F)F)nc2c1`, in data set [2], the IC50 was 3190 nM. The solubility (kinetic) in data set [5] is over 50 µM.

Turning to `CCS(=O)(=O)c1ccc2[nH]c(Oc3ccc(-c4ccccc4)cc3)nc2c1`, in data set [2], the concentration for half-maximal inhibition (IC50) was 2.82 nM. For the same compound, the fraction remaining at 0.5 h in data set [3] and in data set [4] was over 99.9% in each case. In addition, in data set [5], the kinetic solubility was found to be 2.5 µM (≈ 0.946 µg/mL).

The compound `CCS(=O)(=O)c1ccc2nc(Cc3ccc(-c4ccccc4)cc3)[nH]c2c1` gave a concentration for half-maximal inhibition (IC50) in data set [2] of 112 nM. In addition, the amount remaining at 0.5 h amounted to 87.6% in data set [3] and 74.3% in data set [4]. The same compound came in with a kinetic solubility in data set [5] of 3 µM (≈ 1.13 µg/mL).

For the compound `CCS(=O)(=O)c1ccc2[nH]c(C3(c4ccc(-c5ccccc5)cc4)CC3)nc2c1`, the half-inhibitory concentration (IC50) in data set [2] was 608 nM. In addition, the values for the fraction remaining at 0.5 h in data set [3] and in data set [4] were 88.5% and 81.3%, respectively. Moreover, the kinetic solubility in data set [5] amounted to 0.5 µM (≈ 0.201 µg/mL).

In the case of `CCS(=O)(=O)c1ccc2[nH]c(Oc3cccc(-c4ccccc4)c3)nc2c1`, the IC50 in data set [2] was 9.55 nM. Further, the share remaining at 0.5 h in data set [3] was 29.1%; in data set [4], 77.3%. Also, the kinetic solubility in data set [5] was found to be 4.2 µM (≈ 1.59 µg/mL).

The compound `CCS(=O)(=O)c1ccc2nc(Oc3cccc(OC(F)(F)F)c3)[nH]c2c1` gave a half-maximal inhibitory concentration (IC50) in data set [2] of 7.11 nM. Further, the fraction remaining at 0.5 h in data set [3] worked out at 97.1%; in data set [4], 86.2%. The compound also registered a kinetic solubility in data set [5] of over 50 µM.

`CCS(=O)(=O)c1ccc2[nH]c(Oc3ccc(OC(F)(F)F)cc3)nc2c1` yielded an IC50 in data set [2] of 22.4 nM. Further, the fraction remaining at 0.5 h in data set [3] came out at 92.8%; in data set [4] it was 91.6%. In data set [5], this compound yielded a kinetic solubility of over 50 µM.

As to `CCS(=O)(=O)c1ccc2[nH]c(O[C@H]3CC[C@H](c4ccccc4)CC3)nc2c1`, the IC50 in data set [2] was 3.75 nM. Also, the amount remaining at 0.5 h is over 99.9% in data set [3] and 93.8% in data set [4]. The same compound had a kinetic solubility in data set [5] of 6.1 µM (≈ 2.35 µg/mL).

As to `CCS(=O)(=O)c1ccc2nc(OCCc3ccccc3)[nH]c2c1`, in data set [2], the half-maximal inhibitory concentration (IC50) was found to be 25 nM. The share remaining at 0.5 h in data set [3] came to 88.1%; in data set [4], 37.6%. Also, the kinetic solubility in data set [5] is over 50 µM.

`CCS(=O)(=O)c1ccc2nc(OCc3cccc(Cl)c3)[nH]c2c1` returned an IC50 in data set [2] of 80.4 nM. Further, the results for the share remaining at 0.5 h in data set [3] and in data set [4] were 88.5% and 37.9%, respectively. For the same compound, the solubility (kinetic) in data set [5] worked out at 49.9 µM (≈ 17.5 µg/mL).

Take `CCS(=O)(=O)c1ccc2nc(Oc3ccc(-c4ccccc4)cn3)[nH]c2c1`: in data set [2], the 50% inhibitory concentration (IC50) turned out to be 96.4 nM. Also, the fraction remaining at 0.5 h in data set [3] is 89.2%; in data set [4], over 99.9%. The compound further came in with a kinetic solubility in data set [5] of 45.2 µM (≈ 17.2 µg/mL).

In data set [2], `CCS(=O)(=O)c1ccc2[nH]c(Oc3ccc(-c4ccccn4)cc3)nc2c1` displayed a 50% inhibitory concentration (IC50) of 4.07 nM. The compound also had a solubility (kinetic) in data set [5] of over 50 µM.

`CCS(=O)(=O)c1ccc2[nH]c(SCc3cccc(Cl)c3)nc2c1`: the 50% inhibitory concentration (IC50) in data set [2] was determined as 12.1 nM. The fraction remaining at 0.5 h in data set [3] came out at 63.7%; in data set [4] it was 0.13%. For the same compound, in data set [5], the solubility (kinetic) was found to be 27.5 µM (≈ 10.1 µg/mL).

Compound `CCS(=O)(=O)c1ccc2nc(Oc3ccc(C(F)(F)F)cc3)[nH]c2c1` registered a half-inhibitory concentration (IC50) in data set [2] of 98.1 nM. For the same compound, the share remaining at 0.5 h in data set [3] worked out at 95.2%; in data set [4] it was 86.9%. For the same compound, the solubility (kinetic) in data set [5] was over 50 µM.

For the compound `CCS(=O)(=O)c1ccc2[nH]c(Oc3cccc(C(F)(F)F)c3)nc2c1`, in data set [2], the IC50 is 41.2 nM. For the same compound, the fraction remaining at 0.5 h in data set [3] is over 99.9%; in data set [4] it was 88.4%. In addition, in data set [5], the solubility (kinetic) is over 50 µM.

Turning to `CCS(=O)(=O)c1ccc2[nH]c(Oc3ccc(-c4ccccc4)nc3)nc2c1`, the results for the Activity entry in data set [6], in data set [7] and in data set [8] were “Non-toxic”, “Dose-dependent effect” and 50.8%, respectively. The concentration at 0.5 h in data set [1] was found to be 2.9 ng/mL. The concentration for half-maximal inhibition (IC50) in data set [2] came to 2.92 nM. Moreover, the share remaining at 0.5 h in data set [3] is 98.6%; in data set [4] it was over 99.9%. Moreover, the kinetic solubility in data set [5] came to 39.7 µM (≈ 15.1 µg/mL).

The compound `CCS(=O)(=O)c1ccc2nc(C(F)(F)c3ccc(-c4ccccc4)cc3)[nH]c2c1` registered an IC50 in data set [2] of 48.6 nM. For the same compound, the values for the fraction remaining at 0.5 h in data set [3] and in data set [4] were 0.1% and 78.3%, respectively. In data set [5], this compound returned a solubility (kinetic) of 0.3 µM (≈ 0.124 µg/mL).
